Active and inactive are the calls of the source. No cut-off for these calls is given here.
Assays:
[1] = Inhibition of Pseudomonas aeruginosa recombinant His6-tagged PqsD expressed in Escherichia coli BL21(lambda DE3) assessed as anthraniloyl-CoA and beta-ketodecanoic acid conversion to heptyl-4-hydroxyquinoline preincubated for 10 mins prior to substrate addition by LC-MS/MS analysis
Procedure, shortened: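 HHQ formation from anthraniloyl-CoA and β-ketodecanoic acid by purified PqsD (0.1 µM) in 0.05 M MOPS pH 7.0, 0.005% Triton X-100, 0.5% final DMSO; 10 min preincubation with inhibitor at 37 °C, started with anthraniloyl-CoA (5 µM final) and β-ketodecanoic acid (70 µM final); HHQ quantified by LC-MS, DMSO control set to 100%; triplicates.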

[2] = system: Pseudomonas aeruginosa; assay: Binding affinity to Pseudomonas aeruginosa recombinant His6-tagged PqsD ACoA-channel expressed in Escherichia coli BL21(lambda DE3) at 25 uM after 30 mins by LC-ESI-MS analysis
Procedure, shortened: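 PqsD (25 µM) preincubated 30 min at 37 °C with compound (25 µM) in 0.05 M Tris-HCl pH 8.0, 0.5% DMSO; DTT added, then reversed-phase HPLC (C8, water/acetonitrile with 0.05% TFA gradient, 45 °C) coupled to ESI high-resolution TOF MS to detect intact protein–inhibitor adduct mass.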

[3] = system: Pseudomonas aeruginosa; assay: Binding affinity to tryptically digested Pseudomonas aeruginosa recombinant His6-tagged PqsD ACoA-channel expressed in Escherichia coli BL21(lambda DE3) at 10 uM after 60 mins by MALDI-TOF-MS analysis
Procedure, shortened: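 PqsD (10 µM) and compound (10 µM) preincubated 60 min at 37 °C in 0.05 M MOPS pH 7.0, 0.005% Triton X-100, 0.5% DMSO; buffer exchanged to 0.05 M NH4HCO3 pH 8.1 by diafiltration, trypsin digestion overnight, DTT added; peptides analysed by MALDI-TOF in positive reflector mode, tracking the Cys112-containing fragment.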

[4] = system: Escherichia coli; assay: Inhibition of Escherichia coli RNA polymerase at 200 uM preincubated for 10 mins prior to DNA template and NTPs addition measured after 10 mins by [5,6-3H]-UTP incorporation assay relative to control
Procedure, shortened: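 E. coli RNA polymerase holoenzyme (1 unit) in 40 mM Tris-HCl pH 7.5, 150 mM KCl, 10 mM MgCl2, 10 mM DTT, 0.1% CHAPS, RNase inhibitor, 2% final DMSO; preincubated with compound 10 min at 25 °C; started with plasmid DNA template plus 400 µM ATP/CTP/GTP, 100 µM UTP and [5,6-3H]-UTP, 10 min at 37 °C; TCA-precipitated RNA counted by scintillation.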

[5] = system: Pseudomonas aeruginosa; assay: Competitive binding affinity to Pseudomonas aeruginosa recombinant His6-tagged PqsD ACoA-channel expressed in Escherichia coli BL21(lambda DE3) at 100 uM by SPR analysis in presence of (2-nitrophenyl)methanol
Procedure, shortened: (§1)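 SPR competition: amine-coupled PqsD on CMD500M chip preincubated by adding competitor (100 µM) to running buffer (50 mM MOPS pH 8.0, 150 mM NaCl, 5% DMSO, 0.1% Triton X-100), flushed at 50 µL/min until stable; test compounds (100 µM) then injected twice at 10 µL/min, 120 s association, 300 s dissociation.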

[6] = system: Pseudomonas aeruginosa; assay: Competitive binding affinity to Pseudomonas aeruginosa recombinant His6-tagged PqsD ACoA-channel expressed in Escherichia coli BL21(lambda DE3) at 100 uM by SPR analysis in presence of (2-nitrophenyl)(phenyl)methanol; procedure, shortened: as §1
[7] = system: Pseudomonas aeruginosa; assay: Binding affinity to Pseudomonas aeruginosa recombinant His6-tagged PqsD expressed in Escherichia coli BL21(lambda DE3) at 100 uM by SPR analysis
Procedure, shortened: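 SPR: wild-type or R223A mutant PqsD amine-coupled to CMD500M chip (5000-6000 RU) at 12 °C; running buffer 50 mM MOPS pH 8.0, 150 mM NaCl, 5% DMSO, 0.1% Triton X-100; compounds at 100 µM final injected twice, 120 s association, 300 s dissociation, 50 µL/min; double referencing with blanks and DMSO calibration.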

[8] = system: Pseudomonas aeruginosa; assay: Binding affinity to Pseudomonas aeruginosa recombinant His6-tagged PqsD R223A mutant expressed in Escherichia coli BL21(lambda DE3) at 100 uM by SPR analysis
Procedure, shortened: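 Recombinant His6-PqsD R223A (E. coli BL21(λDE3), Ni-NTA purified) amine-coupled to CMD500M chip at 5000-6000 RU. Compounds diluted from 10 mM DMSO stock to 100 µM final in running buffer (50 mM MOPS pH 8.0, 150 mM NaCl, 5% DMSO, 0.1% Triton X-100). Run at 12 °C, 50 µL/min. Each compound injected twice, 120 s association, 300 s dissociation. Data double-referenced against blanks and DMSO calibration.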

[9] = system: Pseudomonas aeruginosa; assay: Competitive binding affinity to Pseudomonas aeruginosa recombinant His6-tagged PqsD ACoA-channel expressed in Escherichia coli BL21(lambda DE3) at 1 mM by saturation transfer difference NMR analysis in presence of (2-nitrophenyl)(phenyl)methanol
[10] = system: Pseudomonas aeruginosa; assay: Inhibition of anthraniloyl coenzyme A binding to Pseudomonas aeruginosa recombinant His6-tagged PqsD ACoA-channel expressed in Escherichia coli BL21(lambda DE3) by SPR analysis
[11] = Binding affinity to Pseudomonas aeruginosa recombinant His6-tagged PqsD expressed in Escherichia coli BL21(lambda DE3) measured every 180 seconds by isothermal titration calorimetric analysis
Procedure, shortened: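 ITC at 25 °C in PBS pH 7.4, 10% glycerol, 5% DMSO; 100 µM His6-PqsD in cell titrated with 2 µL injections of 1.0 mM ligand every 180 s; ligand diluted 1:20 from 20 mM DMSO stock; protein quantified by A280 (ε 17,780 M−1 cm−1); stoichiometry and KD fitted.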

SMILES	IC50 [1] [µM]	Activity [6]	further results
COc1ccc(-c2cc(NC(=O)NCCC(=O)O)c(C(=O)O)s2)cc1	37		
COc1ccc(-c2cc(NC(=O)NCCc3ccccc3)c(C(=O)O)s2)cc1	58		
NC(=O)Nc1cc(-c2ccc(Oc3ccccc3)cc2)sc1C(=O)O	20	Active	Activity [5]: Active; Activity [7]: Active
COc1ccc(-c2cc(NC(N)=O)c(C(=O)O)s2)cc1	170	Active	RU [8]: 6; RU [7]: 25
COc1ccc(-c2cc(NC(=O)NC(C)(C)C(=O)O)c(C(=O)O)s2)cc1	56		
COc1ccc(-c2cc(NC(=O)N[C@H](Cc3ccccc3)C(=O)O)c(C(=O)O)s2)cc1	26		
COc1ccc(-c2cc(NC(=O)N[C@H](C)C(=O)O)c(C(=O)O)s2)cc1	54		

The next compounds have a lower IC50 [1] than those just listed; values first:

IC50 [1] [µM]	Activity [6]	SMILES	further results
2		O=C(CCl)Nc1ccc(-c2cc(NC(=O)N[C@@H](Cc3ccccc3)C(=O)O)c(C(=O)O)s2)cc1	Activity [2]: Active; Activity [3]: Active
2		COc1ccc(-c2cc(NC(=O)N[C@@H](C)C(=O)O)c(C(=O)O)s2)cc1	inhibition [4]: 10%
7		COc1ccc(-c2cc(NC(=O)NCC(=O)O)c(C(=O)O)s2)cc1	
0.5	Active	COc1ccc(-c2cc(NC(=O)N[C@@H](Cc3ccccc3)C(=O)O)c(C(=O)O)s2)cc1	inhibition [4]: 10%; Activity [9]: Active
6	Active	CCN(Cc1ccccc1)C(=O)Nc1cc(-c2ccc(OC)cc2)sc1C(=O)O	Activity [5]: inactive; inhibition [10]: Active; Kd [11]: 6.3 µM; Activity [7]: Active

From ChEMBL document CHEMBL3085679, “Combining in silico and biophysical methods for the development of Pseudomonas aeruginosa quorum sensing inhibitors: an alternative approach for structure-based drug design” (J Med Chem, 2013)
